About 1,200 (48%) of roughly 2,500 compounds were called active. So high a share suggests a set chosen from earlier hits. This is one part of the list. Values without a mark were called inactive.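 The calls were made as follows: active = mean activation above the low control average plus 3 SD, as set in the primary screen (cut at about 12% in these data); inactive = the rest.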
target: Troponin I, cardiac muscle (Homo sapiens) + Troponin T, cardiac muscle (Homo sapiens) + Troponin C, slow skeletal and cardiac muscles (Homo sapiens) (UniProt P19429+P45379+P63316); assay: calcium sensitizers of cardiac thin filaments – biochemical, IANBD-TnC fluorescence, triplicate, confirmation (AID 504383); settings: IANBD-labeled cardiac RTF, Ca2+ sensitivity fluorescence; at 7.2 µM; active compounds read high; scaled from EC20 to saturating calcium; tested at EC20 calcium, 0.472 mM;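 also: 0% = DMSO at 0.472 mM calcium and 100% = DMSO at 2.9 mM calcium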
How it was run: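 Material: labelled regulated thin filaments; Reagent: 0.472 mM calcium; Incubation: 15 min compound incubation with filaments at 25 °C; Detection: filament fluorescence intensity; Evaluation: fluorescence increase normalised to calcium controls; Benchmarks: low control EC20 calcium, high control EC100 calcium.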

Compound	activation
COc1ccc(NC(=O)CNS(=O)(=O)c2cccs2)cc1	7.87%
Cc1ccccc1N(CC(N)=O)S(C)(=O)=O	4.33%
COc1ccc(/C(C)=N/N2C(=O)c3ccccc3NC2c2ccc(O)c(OC)c2)cc1 (centres undefined)	9.34%
COC(=O)C1=C(C)NC(=O)/C1=C\N(C)C	29.9% (active)
CC(C(=O)N1CCc2ccccc2C1)N1C(=O)c2ccccc2C1=O (centres undefined)	2.65%
Cc1ccc(NC(=O)CO/N=C/c2ccc(N(C)C)cc2)cc1	6.41%
CC(C)c1ccc(N2C(=O)/C(=C/N(C)C)SC2=S)cc1	57.7% (active)
O=C(O)C1CC(O)CN1C(=O)c1ccco1 (centres undefined)	5.9%
O=c1oc2ccccc2cc1-c1ccc(O)cc1O	94.9% (active)
COc1cc(NC(=O)[C@@H]2CCCN2S(=O)(=O)c2cccc3cccnc23)cc(OC)c1OC	7.77%
O=C(OCCN1C(=O)c2cccc3c(N4CCOCC4)ccc(c23)C1=O)c1ccc(Cl)cc1Cl	39.1% (active)
CCc1ccc(NC(=O)C2CCN(S(=O)(=O)c3ccc4[nH]c(=O)ccc4c3)CC2)cc1	12.1% (active)
N#C/C(=C\c1ccc(N2CCCCC2)o1)C(N)=O	11.6% (active)
COC(=O)c1c(NC(=O)CN2CCN(c3cccc(Cl)c3)CC2)sc(C)c1C	13.4% (active)
CCN1C(=O)/C(=C/C=C2/CCCN2C)OC1=S	12.9% (active)
COc1ccc(C2=NN(C(=O)COC(=O)c3ccc(NC(=O)CC#N)cc3)C(c3ccco3)C2)cc1 (centres undefined)	14.7% (active)
CC(=O)C1=C(C)N(Cc2ccccc2)C(=O)N[C@@H]1c1cccc(C(F)(F)F)c1	8.59%
O=C(C[n+]1cccc2ccccc21)c1ccccc1	10.7%
Nc1nc(SCC(=O)Nc2ccccc2)nc2nc3c(cc12)CCCC3	12.6% (active)
COc1cc(C2C=C(c3cccs3)Nc3ncnn32)cc(OC)c1OC (centres undefined)	12.2% (active)
COC(=O)C1=C(C(=O)OC)[C@@H]2Nc3ccccc3[C@@]23C[C@@H](C(=O)OC)N(C(=O)c2cccs2)C3=N1	36.8% (active)
CC1(C)CC(=O)C=C(NCc2ccc(Cl)c(Cl)c2)C1	3.4%
CCOC(=O)c1cn(-c2ccc(F)c(F)c2F)c2c(F)c(F)c(F)cc2c1=O	10.3%
COc1ccc(Cn2nnc3ccccc32)cc1	8.45%
CCCCCCN1C=CC(=C/C=C(\C#N)C(=O)OCC)C=C1	501% (active)

Compound	activation
CCN(CC)C(=O)C(=O)c1c(-c2ccccc2)[nH]c2ccccc12	20.5% (active)
COc1ccc(CNC(=O)C(C#N)c2nc3ccccc3nc2N2CCCC2)cc1 (centres undefined)	2.74%
CN1/C(=C\C=C2/SC(=S)N(CC(=O)O)C2=O)C(C)(C)c2ccccc21	7.05%
Cc1ccc(C(=O)N/C(=C/c2ccc(-c3ccc([N+](=O)[O-])cc3)o2)C(=O)NCCCN(C)C)cc1	5.11%
O=C(Cc1ccccc1Cl)Nc1cccnc1	22.6% (active)
CSc1ccc(Cl)c(C(=O)NNC(=O)c2csc(N3CCOCC3)n2)c1	9.67%
Cc1ccc2[nH]cc(/C=C/c3cc[n+](C)cc3)c2c1	6.68%
COCCCn1c(=O)/c(=C\c2cccc(OC)c2OC)s/c1=C(/C#N)C(=O)Nc1ccc(C(=O)O)cc1	22.2% (active)
Cc1nn(-c2ccccc2)c(Cl)c1C(=O)NC1CCCCC1	20.7% (active)
O=C(CCc1nc2sc3c(c2c(=O)[nH]1)CCCC3)Nc1ccccc1Cl	84.3% (active)
COc1ncnc2c1N=C1CC(C)(C)CC(N)=C1S2	70.2% (active)
O=C(O)CCCN1C(=O)/C(=C/c2cn(-c3ccccc3)nc2-c2cccs2)SC1=S	150% (active)
CCN(CC)c1ccc2cc(-c3nnc(-c4ccncc4)o3)c(=O)oc2c1	18.1% (active)
CCOC(=O)c1c(C(C)(C)C)oc2ccc(OCC#N)cc12	8.86%
CN1CCCC(OC(=O)c2ccccc2Br)C1 (centres undefined)	67% (active)
COC(=O)Cc1ccc(NC(=S)NCCCN2CCOCC2)cc1	2.97%
COc1ccc(CCNC(=O)CN(C)S(=O)(=O)c2ccc3c(c2)CCC(=O)N3)cc1OC	8.22%
Cc1ccc(-c2nc3ncccn3c2Nc2ccc3c(c2)OCCO3)o1	230% (active)
O=C(O)c1ccc(NC(=S)NC(=O)c2ccc(-c3ccccc3)cc2)cc1	78.4% (active)
Cc1ccc(S(=O)(=O)N2CCN(c3ncccn3)CC2)cc1C	4.74%
CCN(CC)c1ccc(/C=C2\C(=N)N3N=C(CC(=O)N4CCOCC4)SC3=NC2=O)cc1	16.5% (active)
COc1ccc(CCNc2cc(C)[nH]c(=O)c2)cc1OC	5.18%
CC[n+]1c(/C=C/N(C)c2ccccc2)oc2ccccc21	0.87%
O=C(CCN1C(=O)/C(=C/c2cccs2)SC1=S)NNC(=O)c1cccc(O)c1	7.19%

— PubChem BioAssay AID504383 (The Scripps Research Institute Molecular Screening Center, 2011)
